Assay results as given in ChEMBL document CHEMBL1914440, “Discovery of potent, selective, and orally bioavailable alkynylphenoxyacetic acid CRTH2 (DP2) receptor antagonists for the treatment of allergic inflammatory diseases” (J Med Chem, 2011).

Assays:
[1] = target: T1, Prostaglandin D2 receptor 2 (Homo sapiens, UniProt Q9Y5Y4); experiment: Displacement of [3H]PGD2 from human CRTH2 expressed in chinese hamster CHO cells by liquid scintillation counting; assay type: cell-based
T1 sequence (Q9Y5Y4 whole entry): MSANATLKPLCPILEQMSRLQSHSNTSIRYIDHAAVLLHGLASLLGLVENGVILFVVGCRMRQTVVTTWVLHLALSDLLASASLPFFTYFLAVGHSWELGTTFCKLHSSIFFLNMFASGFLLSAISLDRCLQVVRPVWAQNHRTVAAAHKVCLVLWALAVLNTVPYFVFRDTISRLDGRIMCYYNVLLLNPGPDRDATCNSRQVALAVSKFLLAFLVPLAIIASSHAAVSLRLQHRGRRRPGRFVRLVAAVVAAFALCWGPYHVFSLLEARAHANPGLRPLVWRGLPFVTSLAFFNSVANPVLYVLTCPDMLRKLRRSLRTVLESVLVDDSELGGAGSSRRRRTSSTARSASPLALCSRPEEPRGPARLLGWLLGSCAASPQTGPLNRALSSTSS
Summary of the method: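 Scintillation proximity competition assay: 2–5 μg human CRTH2 cell membranes, 1.5 nM [3H]PGD2, WGA-SPA beads, 10 mM HEPES/KOH pH 7.4, 10 mM MnCl2, protease inhibitors, 1% DMSO; 90 min, room temperature, shaking. Nonspecific binding defined with 1 μM PGD2. Ki by Cheng–Prusoff, mean of ≥3 independent dose–response experiments.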

[2] = Percentage unbound in human plasma; assay type: ADME, cell-free
[3] = Clearance in BALB/c mouse at 5 mg/kg, po by LC/MS/MS analysis; assay type: ADME, organism-based; set-up: dose 5 mg/kg, route oral; details: in vivo
[4] = Percentage unbound in mouse plasma; assay type: ADME, cell-free
[5] = Percentage unbound in rat plasma; assay type: ADME, cell-free
[6] = Intrinsic clearance in human liver microsomes assessed per mg of protein at 1 uM by LC/MS/MS analysis; assay type: ADME, Microsome
[7] = Intrinsic clearance in rat liver microsomes assessed per mg of protein at 1 uM by LC/MS/MS analysis; assay type: ADME, Microsome
[8] = target: T2, Prostaglandin D2 receptor 2 (Homo sapiens) (UniProt Q9Y5Y4); experiment: Partial agonist activity at human CRTH2 expressed in chinese hamster CHO cells by cellular dielectric spectroscopy relative to PGD2; assay type: functional, cell-based
T2 sequence (whole entry): T1 sequence (Q9Y5Y4 whole entry)
Summary of the method: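 CHO-CRTH2 cells seeded at 100000/well, grown 24 h at 37 °C, washed into HBSS/10 mM HEPES pH 7.4 with 1% DMSO; impedance recorded. Agonism: compound alone, 25 min read. Antagonism: PGD2 at EC80 added to cell–compound mixture, 25 min read. Run with 0.1% BSA.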

[9] = Oral bioavailability in BALB/c mouse at 5 mg/kg by LC/MS/MS analysis; assay type: ADME, organism-based; details: in vivo
Summary of the method: (§1)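 Mouse PK after a 5 mg/kg oral dose.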

[10] = AUC in BALB/c mouse at 5 mg/kg, po; assay type: ADME, organism-based; set-up: dose 5 mg/kg, route oral; details: plasma; summary of the method: as §1

## O=C(O)COc1ccc(Cl)cc1C#Cc1ccc2c(c1)S(=O)(=O)c1ccccc1-2
[1]
  Ki: 12 nM
[2]
  fraction unbound: < 0.001
[3]
  CL/F: 1.67 mL/min/kg

## CCCc1ccc(S(C)(=O)=O)cc1C#Cc1cc(Cl)ccc1OCC(=O)O
[4]
  fraction unbound: 0.006
[1]
  Ki: 8.6 nM
[5]
  fraction unbound: 0.002
[2]
  fraction unbound: 0.002

## Cc1ccc(S(=O)(=O)NC(C)C)cc1C#Cc1cc(Cl)ccc1OCC(=O)O
[4]
  fraction unbound: 0.01
[1]
  Ki: 3.4 nM
[5]
  fraction unbound: 0.004
[6]
  microsomal CLint at 1 µM: < 10 µL/min/mg
[2]
  fraction unbound: 0.004
[7]
  microsomal CLint at 1 µM: 12 µL/min/mg

## CCNS(=O)(=O)c1ccc(C)c(C#Cc2cc(Cl)ccc2OCC(=O)O)c1
[4]
  fraction unbound: 0.008
[1]
  Ki: 4.4 nM
[5]
  fraction unbound: 0.008
[6]
  microsomal CLint at 1 µM: < 10 µL/min/mg
[2]
  fraction unbound: 0.005
[7]
  microsomal CLint at 1 µM: 24 µL/min/mg

## O=C(O)COc1ccc(Cl)cc1C#Cc1cccc(S(=O)(=O)CCO)c1
[4]
  fraction unbound: 0.3
[1]
  Ki: 10 nM
[5]
  fraction unbound: 0.081
[2]
  fraction unbound: 0.047

## COCCN(C)S(=O)(=O)c1ccc(C)c(C#Cc2cc(Cl)ccc2OCC(=O)O)c1
[4]
  fraction unbound: 0.007
[1]
  Ki: 4.1 nM
[5]
  fraction unbound: 0.007
[6]
  microsomal CLint at 1 µM: 32 µL/min/mg
[2]
  fraction unbound: 0.006
[7]
  microsomal CLint at 1 µM: 49 µL/min/mg

## CN(C)S(=O)(=O)c1ccc(F)c(C#Cc2cc(Cl)ccc2OCC(=O)O)c1
[4]
  fraction unbound: 0.029
[1]
  Ki: 3.1 nM
[5]
  fraction unbound: 0.007
[6]
  microsomal CLint at 1 µM: < 10 µL/min/mg
[2]
  fraction unbound: 0.009
[7]
  microsomal CLint at 1 µM: < 10 µL/min/mg
[3]
  CL/F: 10 mL/min/kg

## CS(=O)(=O)c1cccc(C#Cc2cc(Cl)ccc2OCC(=O)O)c1
[1]
  Ki: 15 nM
[8]
  Emax: 10%

## CC(C)S(=O)(=O)c1cc(C#Cc2cc(Cl)ccc2OCC(=O)O)ccc1C(=O)N1CCOCC1
[1]
  Ki: 87 nM

## O=C(O)COc1ccc(Cl)cc1C#Cc1ccccn1
[1]
  Ki: 1120 nM

## CC(C)S(=O)(=O)c1ccc(Cl)c(C#Cc2cc(Cl)ccc2OCC(=O)O)c1
[1]
  Ki: 2.9 nM
[3]
  CL/F: 11.7 mL/min/kg

## O=C(O)COc1ccc(Cl)cc1C#Cc1cccc(C(F)(F)F)c1
[1]
  Ki: 92 nM

## CN(C)S(=O)(=O)c1cccc(C#Cc2cc(Cl)ccc2OCC(=O)O)c1
[1]
  Ki: 14 nM

## CC(C)S(=O)(=O)c1cc(C#Cc2cc(Cl)ccc2OCC(=O)O)ccc1C(=O)N(C)C
[1]
  Ki: 65 nM

## COCc1ccc(C#Cc2cc(Cl)ccc2OCC(=O)O)c(F)c1
[1]
  Ki: 22 nM

## Cn1ccnc1C#Cc1cc(Cl)ccc1OCC(=O)O
[1]
  Ki: 1470 nM

## CCCS(=O)(=O)c1ccc(C)c(C#Cc2cc(Cl)ccc2OC(CC(C)C)C(=O)O)c1 (stereo not given)
[1]
  Ki: 515 nM

## CCCc1ccncc1C#Cc1cc(Cl)ccc1OCC(=O)O
[1]
  Ki: 4.3 nM

## O=C(O)COc1ccc(Cl)cc1C#Cc1cncc(S(=O)(=O)NCCO)c1
[1]
  Ki: 301 nM

## O=C(O)COc1ccc(Cl)cc1C#Cc1ccc2c(c1)S(=O)(=O)CC2
[1]
  Ki: 23 nM

## O=C(O)COc1ccc(Cl)cc1C#Cc1ccccc1
[1]
  Ki: 108 nM

## CCCS(=O)(=O)c1ccc(C)c(C#Cc2cc(Cl)ccc2OC(C)C(=O)O)c1 (stereo not given)
[1]
  Ki: 1.2 nM

## CC(C)S(=O)(=O)c1ccc(F)c(C#Cc2cc(Cl)ccc2OCC(=O)O)c1
[1]
  Ki: 4 nM
[3]
  CL/F: 5.83 mL/min/kg
[9]
  bioavailability: 130%

## O=C(O)COc1ccc(Cl)cc1C#Cc1cccnc1
[1]
  Ki: 117 nM
[2]
  fraction unbound: 0.029

## CCCS(=O)(=O)c1cc(C#Cc2cc(Cl)ccc2OCC(=O)O)c(C)cc1NC(C)=O
[1]
  Ki: 1.3 nM

## O=C(O)COc1ccccc1C#Cc1ccccc1Cl
[1]
  Ki: 747 nM

## CC(C)c1ccc(S(C)(=O)=O)cc1C#Cc1cc(C#N)ccc1OCC(=O)O
[1]
  Ki: 12 nM
[3]
  CL/F: 145 mL/min/kg
[10]
  AUC: 151 ng·h/mL
[9]
  bioavailability: 26%

## O=C(O)COc1ccc(Cl)cc1C#Cc1ccc2c(c1)S(=O)(=O)C=C2
[1]
  Ki: 25 nM

## Cc1ccc(S(=O)(=O)N(C)CC(C)C)cc1C#Cc1cc(Cl)ccc1OCC(=O)O
[1]
  Ki: 4.2 nM
[6]
  microsomal CLint at 1 µM: 79 µL/min/mg
[7]
  microsomal CLint at 1 µM: 119 µL/min/mg

## O=C(O)COc1ccc(Cl)cc1C#Cc1ccc(Cl)s1
[1]
  Ki: 183 nM

## COc1ccc(-c2ccc(C#Cc3cc(Cl)ccc3OCC(=O)O)cc2S(C)(=O)=O)cc1
[1]
  Ki: 7 nM

## Cc1ccc(S(=O)(=O)N2CCCCC2C)cc1C#Cc1cc(Cl)ccc1OCC(=O)O (stereo not given)
[1]
  Ki: 1.9 nM
[6]
  microsomal CLint at 1 µM: 89 µL/min/mg
[7]
  microsomal CLint at 1 µM: 418 µL/min/mg

## CCCS(=O)(=O)c1cccc(C#Cc2cc(C(F)(F)F)ccc2OCC(=O)O)c1
[1]
  Ki: 10 nM

## CN(c1cccc(C#Cc2cc(Cl)ccc2OCC(=O)O)c1)S(C)(=O)=O
[1]
  Ki: 122 nM
